The target of assay [1] is Delta-type opioid receptor (Rattus norvegicus, UniProt P33533). The assay is described as follows: Displacement of [3H]pCl-DPDP from delta opioid receptor in rat central nervous system membrane. In kind it is tissue-based. In a few lines: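 Rat CNS membranes incubated with 1 nM [3H]-pCl-DPDP-enkephalin for 270 min at 20°. Bound and free ligand separated by rapid filtration; radioactivity counted by beta scintillation. Nonspecific binding set with 10^-5 M unlabelled DPDP-enkephalin (specific >70%). IC50 (half-maximal displacement, molar) obtained from displacement curves.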
On the technique in general: Loss of bound radioactivity is the signal in a displacement assay; it reports binding, not function.

The target in assay [2] is Mu-type opioid receptor (Rattus norvegicus, UniProt P33535). The assay is described as follows: Displacement of [3H]DAMGO from mu opioid receptor in rat central nervous system membrane. It counts as tissue-based. A digest of the protocol: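 Rat CNS membranes incubated with 1 nM [3H]-DAGO for 60 min at 20°. Bound and free radioligand separated by rapid filtration, then beta-scintillation counting. Specific binding defined with 10^-5 M unlabelled DAGO (>70%). IC50 (molar concentration giving half-maximal displacement) calculated from displacement curves.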

Assay [3] in a line: Displacement of [3H]U69593 from kappa opioid receptor in guinea pig cerebellum membrane. It counts as cell membranes, Cavia porcellus. In a few lines: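 Guinea pig cerebellum homogenate incubated with 1.5 nM [3H]-U 69593 for 60 min at 20°. Rapid filtration, then beta-scintillation counting. Specific binding defined with 10^-5 M U50488H (>70%). IC50, the molar concentration giving half-maximal displacement, derived from displacement curves.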

Delta-type opioid receptor, sequence (P33533 whole entry): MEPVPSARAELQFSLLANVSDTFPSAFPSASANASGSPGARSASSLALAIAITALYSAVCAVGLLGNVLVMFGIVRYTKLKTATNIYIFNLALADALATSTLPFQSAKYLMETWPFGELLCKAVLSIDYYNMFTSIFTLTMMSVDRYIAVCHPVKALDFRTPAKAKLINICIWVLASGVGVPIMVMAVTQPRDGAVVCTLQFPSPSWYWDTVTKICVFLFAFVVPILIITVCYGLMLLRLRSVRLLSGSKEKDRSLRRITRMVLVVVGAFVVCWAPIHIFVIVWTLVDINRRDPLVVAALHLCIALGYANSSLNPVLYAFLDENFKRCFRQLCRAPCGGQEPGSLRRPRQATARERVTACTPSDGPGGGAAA
Mu-type opioid receptor, sequence (P33535 whole entry): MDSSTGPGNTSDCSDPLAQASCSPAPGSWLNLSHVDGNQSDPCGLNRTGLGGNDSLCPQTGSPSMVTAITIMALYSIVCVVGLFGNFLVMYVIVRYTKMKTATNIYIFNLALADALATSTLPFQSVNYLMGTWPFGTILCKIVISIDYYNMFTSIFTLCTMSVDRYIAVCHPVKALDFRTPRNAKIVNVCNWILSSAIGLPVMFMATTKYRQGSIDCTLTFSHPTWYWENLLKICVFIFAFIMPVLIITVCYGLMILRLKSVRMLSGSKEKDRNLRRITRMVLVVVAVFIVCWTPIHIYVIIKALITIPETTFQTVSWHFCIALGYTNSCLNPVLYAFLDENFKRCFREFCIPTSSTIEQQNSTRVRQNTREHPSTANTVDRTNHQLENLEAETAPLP

Broadly, the IC50 is the concentration at which inhibition is half-maximal. As for `CN1CC[C@@]2(C)c3cc(O)ccc3N(C)[C@@H]12`, the IC50 in assay [1] is 10 µM; in assay [2], 0.3 µM; in assay [3] it was 0.3 µM.

As for `C/C=C1/CN2CC[C@@]34c5cc(O)ccc5N(C)[C@]35OC[C@@]4(C(=O)OC)[C@@H]1C[C@H]25` [AKUAMMINE], the IC50 worked out at 20 µM in assay [1] and 4 µM in assay [3].

`C/C=C1/CN2CC[C@@]34c5cc(O)ccc5N(C)[C@@]23CC[C@H]1[C@@]4(CO)C(=O)OC` [DIHYDROAKUAMMINE]: the IC50 in assay [1] is more than 100 µM; in assay [2] it was 6 µM; in assay [3], 20 µM.
